Test results as given in ChEMBL document CHEMBL1123091, “Synthesis and antiviral evaluation of nucleosides of 5-methylimidazole-4-carboxamide” (J Med Chem, 1985).
Values after ≈ are worked out from the molar mass of the structure shown.

Legend:
Human alphaherpesvirus 1 [1] = test: Compound was tested for antiviral activity in HeLa Cell cultures, against herpes simplex virus type 1 (HSV-1), cytopathic effect induced by the virus (CPE); format: functional
Outline: (§1)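 HeLa cells grown to confluency in petri dishes, then infected (or mock-infected) with HSV-1 at 0.5 PFU/cell. Test compound added at a range of concentrations.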

[2] = Compound was tested for antiviral activity in HeLa Cell cultures, against vesicular stomatitis virus (VSV); format: ADME, organism-based; settings: read-out: Tox50
Outline: (§2)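 HeLa cells grown to confluency in petri dishes, then infected (or mock-infected) with VSV at 0.01 PFU/cell. Test compound added at a range of concentrations.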

[3] = system: Vesicular stomatitis virus; test: Compound was tested for antiviral activity in HeLa Cell cultures, against vesicular stomatitis virus (VSV), cytopathic effect induced by the virus (CPE); format: functional; outline: as §2
[4] = Compound was tested for antiviral activity in HeLa Cell cultures, against herpes simplex virus type 1 (HSV-1); format: organism-based; settings: human alphaherpesvirus 1, HeLa cell cultures; read-out: Tox50; outline: as §1
[5] = system: Vesicular stomatitis virus; test: Compound was tested for antiviral activity in HeLa Cell cultures, against vesicular stomatitis virus (VSV) expressed as cytopathic effect induced by the virus (CPE); format: functional; outline: as §2
Human alphaherpesvirus 1 [6] = test: Compound was tested for antiviral activity in HeLa Cell cultures, against herpes simplex virus type 1 (HSV-1) expressed as cytopathic effect induced by the virus (CPE); format: functional; outline: as §1
[7] = Compound was tested for antiviral activity in HeLa Cell cultures against vesicular stomatitis virus (VSV); format: ADME, organism-based; settings: read-out: Tox50; outline: as §2
[8] = Compound was tested for antiviral activity in HeLa Cell cultures against herpes simplex virus type 1 (HSV-1); format: organism-based; settings: human alphaherpesvirus 1, HeLa cell cultures; read-out: Tox50; outline: as §1

## Cc1c(C(N)=O)ncn1[C@@H]1C[C@H](O)[C@@H](CO)O1
Human alphaherpesvirus 1 [1]
  CPE50: >200 µg/mL
[2]
  CC50: > 400 µg/mL
[3]
  CPE50: 150 µg/mL
[4]
  CC50: > 200 µg/mL

## Cc1c(C(N)=O)ncn1[C@H]1C[C@H](O)[C@@H](CO)O1
[5]
  CPE50: 150 µg/mL
Human alphaherpesvirus 1 [6]
  CPE50: 150 µg/mL
[7]
  CC50: > 400 µg/mL
[8]
  CC50: 300 µg/mL (≈ 1240 µM)

## Cc1[nH]cnc1C(N)=O
Human alphaherpesvirus 1 [1]
  CPE50: >200 µg/mL
[4]
  CC50: > 200 µg/mL

## Cc1c(C(N)=O)ncn1COCCO
Human alphaherpesvirus 1 [1]
  CPE50: >200 µg/mL
[2]
  CC50: > 200 µg/mL
[3]
  CPE50: 180 µg/mL
[4]
  CC50: > 200 µg/mL

## Cc1c(C(N)=O)ncn1C1O[C@H](CO)[C@@H](O)[C@H]1O (some centres not stated)
Human alphaherpesvirus 1 [1]
  CPE50: 75 µg/mL
[2]
  CC50: > 400 µg/mL
[3]
  CPE50: 125 µg/mL
[4]
  CC50: > 400 µg/mL

## NC(=O)c1ncn([C@@H]2O[C@H](CO)[C@@H](O)[C@H]2O)n1 [RIBAVIRIN]
Human alphaherpesvirus 1 [1]
  CPE50: 75 µg/mL
[2]
  CC50: 400 µg/mL (≈ 1640 µM)
[3]
  CPE50: 15 µg/mL
[4]
  CC50: 400 µg/mL (≈ 1640 µM)
